STAT1 blocker – STAT1 signaling inhibitors, primary screen, cell-based, HTS, luciferase reporter. NIH 3T3 STAT1-luciferase reporter, IFN-gamma, luminescence. inhibition, % at 5.5 µM. 0.35% of 200,000 active. AID 920, 2007;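 active means inhibition above a set limit, the mean inhibition across all tested compounds plus 3 SD, cut at about 34% in these data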;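 further: 0% = IFN-gamma with DMSO and 100% = IFN-gamma with 300 µM nifuroxazide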
STAT1 activator – STAT1 signaling activators, primary screen, cell-based, HTS, luciferase reporter. NIH 3T3 STAT1-luciferase reporter, IFN-gamma, luminescence; 100% = IFN-gamma alone, no compound. activation (% of control), % at 5.5 µM. 2.6% of 200,000 active. AID 932, 2007;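 active means activation above the screen-wide mean activation plus 3 SD, cut at about 130% in these data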;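 further: raw ratio to IFN-gamma control signal so 100% means no change and 0% no light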
Cl transport mod – KCC2 cotransporter modulators, thallium flux, primary screen, cell-based, HEK293 KCC2, FluoZin-2 fluorescence, MLSMR; B-score of Tl+ flux slope (higher = more flux/activation; lower = inhibition) at 10 µM; Solute carrier family 12 member 5 (Homo sapiens), Q9H2X9; 2.2% of 190,000 active; AID 1456, 2008; KCC2 cells, thallium flux FluoZin-2 fluorescence;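 active means thallium flux slope and its plate-corrected score both differing from the plate sample mean at a set confidence after two filtering rounds, in either direction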;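 further: slope of fluorescence scaled to starting intensity during 10 to 20 s after thallium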
Target sequence (Q9H2X9 whole entry, looked up): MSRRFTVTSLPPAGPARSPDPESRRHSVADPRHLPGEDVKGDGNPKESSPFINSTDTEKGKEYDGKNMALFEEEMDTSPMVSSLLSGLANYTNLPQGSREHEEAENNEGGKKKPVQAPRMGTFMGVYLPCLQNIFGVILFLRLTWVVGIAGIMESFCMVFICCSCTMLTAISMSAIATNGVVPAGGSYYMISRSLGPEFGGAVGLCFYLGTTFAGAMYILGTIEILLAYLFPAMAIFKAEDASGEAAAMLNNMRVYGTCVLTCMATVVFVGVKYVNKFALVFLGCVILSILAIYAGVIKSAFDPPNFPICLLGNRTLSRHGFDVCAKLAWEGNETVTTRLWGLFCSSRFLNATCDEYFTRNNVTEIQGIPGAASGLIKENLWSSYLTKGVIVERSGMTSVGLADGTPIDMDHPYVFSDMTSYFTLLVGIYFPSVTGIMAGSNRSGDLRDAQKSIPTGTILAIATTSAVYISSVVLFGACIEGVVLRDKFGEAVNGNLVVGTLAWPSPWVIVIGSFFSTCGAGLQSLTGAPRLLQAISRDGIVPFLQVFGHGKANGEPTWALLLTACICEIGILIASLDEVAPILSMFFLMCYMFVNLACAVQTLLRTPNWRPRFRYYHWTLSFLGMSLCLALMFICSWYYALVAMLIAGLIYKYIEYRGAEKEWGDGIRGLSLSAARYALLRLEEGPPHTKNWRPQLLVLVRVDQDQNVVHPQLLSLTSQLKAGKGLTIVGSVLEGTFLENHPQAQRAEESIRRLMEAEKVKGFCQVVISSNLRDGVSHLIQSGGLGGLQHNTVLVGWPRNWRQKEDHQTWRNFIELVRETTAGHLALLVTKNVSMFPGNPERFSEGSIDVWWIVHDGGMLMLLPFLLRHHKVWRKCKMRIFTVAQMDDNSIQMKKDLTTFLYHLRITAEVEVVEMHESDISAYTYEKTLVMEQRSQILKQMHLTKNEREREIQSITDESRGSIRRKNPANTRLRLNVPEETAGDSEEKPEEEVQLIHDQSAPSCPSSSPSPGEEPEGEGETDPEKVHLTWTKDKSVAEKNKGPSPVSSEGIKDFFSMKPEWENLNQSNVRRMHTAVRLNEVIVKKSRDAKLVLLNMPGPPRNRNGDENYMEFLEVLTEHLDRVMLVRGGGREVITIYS
HSV augment – enhancers of HSV replication in host cells, fold increase, host cell viability; AID 1956, 2009; HSV replication augmentation in cells; 0.005% of 220,000 active; maximum fold increase; in the data active means maximum fold increase above about 1.5; inconclusive means no clear call, values can overlap the other calls; tested in PC3 cells
STAT3 blocker – IL-6 driven STAT3 reporter inhibitors, primary screen, U3A cells, luciferase, luminescence, MLSCN library; IL-6 STAT3-luciferase reporter; host cell line lacks STAT1; inhibition, % at 5.5 µM; AID 862, 2007; 0.89% of 190,000 active;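 active means inhibition above the mean inhibition across all screened compounds plus 3 SD, cut at about 44% in these data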;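 further: 0% = DMSO only wells and 100% = 100 µM nifuroxazide control wells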
STAT3 act – IL-6 driven STAT3 reporter potentiators, primary screen, U3A cells, luciferase, luminescence, MLSCN library. AID 871, 2007. activation (% of control), % at 5.6 µM. 0.91% of 190,000 active. IL-6 STAT3-luciferase reporter; 100% = signal with IL-6 EC80 alone;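 active means activation above the screen-wide mean of compound activation plus 3 SD, cut at about 130% in these data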;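 further: 0% = background luminescence of wells with medium and substrate only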
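Material: STAT3-luciferase reporter U3A cells. Controls: IL-6-treated wells, 100% activation. Read-out: % activation versus median of IL-6-stimulated wells. Probe or stimulus: IL-6 stimulus at 33 ng/mL final. Timing: compound 1 h, then IL-6 6 h at 37 °C. Signal: reporter luminescence signal.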
Numbers without * were called inactive; i = inactive; ? = inconclusive; / = no result shown. Sampled rows, rich in hits. Any-hit rate of the full collection: about 5.5%.

SMILES	STAT1 blocker	STAT1 activator	Cl transport mod	HSV augment	STAT3 blocker	STAT3 act
COc1ccc(S(=O)(=O)N(C)C)cc1NC(=O)Cc1c[nH]c2ccccc12	13.8	87.7	-0.529	i	-40.0	133.3*
CCc1ccc2c(c1)c(N=NC1=NC(=O)CS1)c(O)n2C	8.5	92.2	9.41*	/	19.1	86.7
O=C(O)/C=C/c1ccc(S(=O)(=O)N2CCN(CCN3C(=O)C4C5C=CC(C5)C4C3=O)CC2)cc1 (stereo unspecified)	/	/	0.161	i	/	/
CC(=O)c1cccc(NC(=S)NC(=O)c2cccc(Cl)c2)c1	-44.4	139.5*	15.6*	i	-5.0	103.2
CC(C)(C)OC(=O)N/N=C/c1cccc([N+](=O)[O-])c1	-34.1	130.0*	-0.976	i	-3.4	104.5
Cc1cc(C(=O)CSc2n[nH]c(N)n2)c(C)n1-c1ccc2c(c1)OCO2	-4.7	104.1	-0.0462	i	-9.8	106.1
COc1ccc(-c2nnc(SCC(=O)NC3CCCc4ccccc43)n2N)cc1 (stereo unspecified)	-3.0	105.1	-0.264	i	-8.1	104.4
CC1=C(C#N)C(NC(=O)c2cccc(Cl)c2)(C(F)(F)F)C(=O)N1 (stereo unspecified)	10.2	90.9	0.0263	i	22.5	81.0
COc1ccc(S(=O)(=O)N2CCC(C(=O)NCC3CCCO3)CC2)cc1 (stereo unspecified)	6.1	94.4	0.342	i	7.5	97.5
COc1cccc(CN(C)C(=O)Nc2cccc(C(F)(F)F)c2)c1OC	-2.1	101.9	-0.238	i	-8.6	103.3
CC(C)Oc1cccc(C(=O)Nc2ccc(CN3CCOCC3)cc2)c1	-2.2	102.1	0.45	i	21.7	83.7
CN(C)c1ccc(/C=C/C#N)cc1	/	/	-0.0803	i	/	/
CCCOc1ccc(N2C(=O)C3ON(c4ccccc4)C(CCC)C3C2=O)cc1 (stereo unspecified)	2.3	91.6	/	i	7.5	94.7
Oc1c(CN2CCN(c3ccccn3)CC2)cc(Cl)c2cccnc12	0.8	99.8	7.01*	i	9.5	97.3
COc1ccc(-c2c(C#N)c(C)nc3c2C(=O)c2ccccc2-3)cc1	3.9	96.5	0.505	i	15.7	89.9
Cc1cccc(CSc2nnc(-c3ccco3)o2)c1	-26.2	120.9	-0.0981	i	14.0	92.2
Cc1nc(/C=C/c2ccccc2)[nH]c(=O)c1-c1ccccc1	-32.1	129.3*	-0.512	i	14.5	89.0
Cc1ccccc1Nc1nnc(SCC(=O)NC2CCCc3ccccc32)s1 (stereo unspecified)	-47.8	143.5*	-1.68	i	-13.0	106.8
CCOC(=O)c1ccc2nc(NC(=O)C(C)C)sc2c1	-52.0	144.7*	-0.944	i	1.2	98.3
CC(=O)c1sc(-c2ccccc2)cc1NS(=O)(=O)c1ccccc1	/	/	1.57	i	/	/
N#C/C(=C1\CCCN1)c1ccc2ccccc2n1	-1.0	100.9	-0.0792	i	3.3	99.4
COc1ccccc1/C=C/C=N/NC(=O)c1ccccn1	-35.0	132.8*	-1.44	i	27.6	80.4
C=CC[n+]1ccc(/C=C2\C=Cc3cc(C)ccc3N2CC)c2ccccc21	36.0*	65.4	-0.579	i	86.3*	26.3
NC(=O)c1cc2cc(Cl)ccc2o/c1=N/NC(=O)c1cccs1	/	/	-0.0253	i	/	/
Cc1cc(NC(=O)c2ccc(N3CCCC3)c([N+](=O)[O-])c2)no1	-5.7	105.0	0.733	i	15.0	90.8
SMILES	STAT1 blocker	STAT1 activator	Cl transport mod	HSV augment	STAT3 blocker	STAT3 act
O=C(NC(=S)Nc1cc([N+](=O)[O-])ccc1Cl)c1ccccc1	-22.5	120.8	11.4*	i	-20.6	123.7
COc1ccccc1C(=O)NCC(=O)OCC(=O)c1ccc2c(c1)-c1ccccc1C2	2.7	97.6	0.284	i	21.9	82.4
Cc1ccc(S(=O)(=O)NCc2ccc(C(=O)NCCCN3CCC(Cc4ccccc4)CC3)cc2)cc1	3.8	93.9	0.01	i	12.4	93.6
CCN(CC)CCn1c(=S)[nH]c2cc3c(cc2c1=O)OCO3	-7.9	107.2	1.02	i	-8.1	112.0
Fc1ccc(NC(=S)NN=C2CCCCCC2)cc1	-1.4	101.3	21.7*	i	8.4	96.3
CC1CCCN(CCCCOc2cccc(Br)c2)C1 (stereo unspecified)	-1.3	101.2	-0.765	i	-6.2	105.2
COc1cc(/C=N/NC(=O)c2ccccn2)cc2c1OCO2	-31.7	129.0*	0.198	i	-6.2	106.3
COc1ccccc1N1CCN(Cc2cc(Br)c(O)c3ncccc23)CC1	-4.0	103.6	7.18*	i	23.0	85.1
CCCN(CCC)S(=O)(=O)c1ccc(NC(=O)COc2ccccc2)cc1	0.5	99.6	-0.273	i	-4.4	101.0
COc1ccc(CCNC(=O)Nc2ccc([N+](=O)[O-])cc2)cc1OC	3.6	95.4	-0.291	i	9.6	98.4
Cc1ccc(N2C(=O)c3ccccc3C2Nc2ccccc2F)nc1 (stereo unspecified)	7.2	93.5	0.954	i	9.5	96.2
O=c1[nH]c2ccccc2nc1C(F)(F)C(F)F	-41.3	137.5*	/	i	6.5	98.0
COc1ccc(OC)c(N/C(C)=C/C(=O)c2ccccc2)c1	-38.4	133.7*	-1.08	i	-8.2	107.0
c1ccc(-n2ncc3c2ncn2nc(-c4ccco4)nc32)cc1	-40.5	137.0*	/	i	20.4	86.2
O=C(CSc1ccncc1)Nc1ccc2ccccc2c1	-0.9	102.5	0.107	i	2.2	102.4
CN(C)CCCNC(=O)c1cc(S(=O)(=O)N2CCOCC2)ccc1F	0.7	99.4	-0.101	i	-0.1	100.3
CC(OC(=O)CCc1nc2ccccc2c(=O)[nH]1)C(=O)c1ccc(Br)cc1 (stereo unspecified)	11.1	89.8	0.425	i	30.5	79.0
O=C(Nc1nnc(-c2ccccc2F)s1)C1CCCO1 (stereo unspecified)	-54.1	141.4*	0.564	i	11.9	92.5
COc1cc2cc3c(N)c(C(=O)NCc4ccco4)sc3nc2cc1OC	-51.1	146.5*	/	i	14.7	92.5
CSCC[C@H](NC(=O)OC(C)(C)C)c1nnc(SCc2ccc(F)cc2)o1	-4.3	103.9	-1.38	i	2.1	100.5
COc1ccc(-c2csc(NC(=O)COC(=O)C3=COCCO3)n2)cc1	-30.8	129.6*	1.53	i	2.4	98.5
COc1cc(OC)c(NC(=O)c2ccc3c(SCC(=O)O)c4c(nc3c2)CCCC4)cc1Cl	0.4	99.1	-0.379	i	2.6	99.6
COc1ccc(CCN2C(=O)CC(C(C)c3ccccc3)C2=O)cc1OC (stereo unspecified)	3.5	96.4	-0.597	i	10.5	97.4
CCn1c(-c2cccc(Br)c2)n[nH]c1=S	4.3	96.4	1.23	i	3.6	100.1
O=C(O)/C=C/c1cn(-c2ccccc2)nc1-c1cc2ccccc2o1	/	/	/	i	/	/

Source: PubChem
